Source: PubChem BioAssay (Sanford-Burnham Center for Chemical Genomics)
Apaf1 activ = activators of human Apaf-1 apoptosome, primary screen, biochemical, DEVD-Rh110 fluorescence, uHTS. Apoptotic protease-activating factor 1 (Homo sapiens), O14727. Apaf-1 apoptosome caspase-3 activation; active compounds read low. activity change, negative = activation, % at 20 µM. 0.31% of 330,000 active. AID 489031, 2010;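 active means activity change at or below -40% at 20 µM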
Target sequence (O14727 whole entry, looked up): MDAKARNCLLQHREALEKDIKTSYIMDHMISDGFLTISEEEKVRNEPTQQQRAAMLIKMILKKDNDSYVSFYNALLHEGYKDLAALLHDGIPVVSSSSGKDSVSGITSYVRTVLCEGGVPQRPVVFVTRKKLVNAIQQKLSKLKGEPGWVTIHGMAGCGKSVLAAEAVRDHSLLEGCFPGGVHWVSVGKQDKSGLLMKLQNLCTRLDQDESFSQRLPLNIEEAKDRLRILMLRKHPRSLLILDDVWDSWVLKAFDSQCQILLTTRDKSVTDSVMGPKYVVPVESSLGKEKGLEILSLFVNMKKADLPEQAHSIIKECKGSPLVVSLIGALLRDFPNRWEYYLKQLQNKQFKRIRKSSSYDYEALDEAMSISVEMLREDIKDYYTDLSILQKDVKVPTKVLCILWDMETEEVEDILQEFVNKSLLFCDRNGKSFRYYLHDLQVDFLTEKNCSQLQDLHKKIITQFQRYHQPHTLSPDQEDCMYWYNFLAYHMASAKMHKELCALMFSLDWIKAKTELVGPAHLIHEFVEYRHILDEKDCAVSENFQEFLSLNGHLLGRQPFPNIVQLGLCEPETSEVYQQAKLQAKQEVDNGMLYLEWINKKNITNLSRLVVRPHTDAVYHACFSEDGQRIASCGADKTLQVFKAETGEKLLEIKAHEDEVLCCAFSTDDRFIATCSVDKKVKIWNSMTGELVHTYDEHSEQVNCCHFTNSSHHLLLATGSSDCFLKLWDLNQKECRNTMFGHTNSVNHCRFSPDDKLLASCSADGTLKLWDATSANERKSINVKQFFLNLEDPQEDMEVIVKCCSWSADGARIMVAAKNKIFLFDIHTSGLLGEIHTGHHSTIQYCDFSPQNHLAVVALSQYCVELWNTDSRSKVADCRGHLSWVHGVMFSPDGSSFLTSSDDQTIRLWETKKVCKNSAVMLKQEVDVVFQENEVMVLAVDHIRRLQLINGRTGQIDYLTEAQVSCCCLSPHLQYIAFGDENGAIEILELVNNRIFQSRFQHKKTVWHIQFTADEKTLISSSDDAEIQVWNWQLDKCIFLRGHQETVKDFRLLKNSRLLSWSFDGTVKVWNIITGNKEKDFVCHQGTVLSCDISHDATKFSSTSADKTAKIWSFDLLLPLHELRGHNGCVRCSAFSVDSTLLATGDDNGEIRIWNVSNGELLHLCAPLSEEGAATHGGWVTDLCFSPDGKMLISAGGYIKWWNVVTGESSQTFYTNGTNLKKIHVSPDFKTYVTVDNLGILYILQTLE
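Material: biochemical Apaf-1 apoptosome reconstitution; Medium: 20 mM HEPES buffer, pH 7.5, containing CHAPS and BSA; Reagent: dATP, cytochrome c, and (Z-DEVD)2-Rh110 caspase-3 substrate; Times: 30 min preincubation, 50 min reaction, room temperature; Signal: Rh110 fluorescence, excitation 480 nm, emission 540 nm; Measure: Caspase-3 activity via Apaf-1.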
Rh110 act interf = Rh110 fluorescence interference by putative Apaf-1 activators, confirmation, artefact control for Apaf-1 activator project, biochemical, 20 µM; fluorescence interference (activity change), % at 20 µM, hits read low; shares compounds with Apaf1 activ; 980 tested, under 10 active; quenched caspase reaction, Ex480/Em540;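 active means mean activity change at or below -40% when tested at 20 µM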
Apaf-1 act conf = Apaf-1 activators, single-dose retest, confirmation, biochemical, fluorescence, DEVD-Rh110, 20 µM; activity change, negative = activation, % at 20 µM; reconstituted apoptosome caspase-3 activity; active compounds read low; 5% of 980 active; AID 504617, 2011; shares compounds with Apaf1 activ;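 active means mean activity change at or below -40%, meaning activation of 40% or more, at 20 µM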
The depositor's hits bear a star; / = no result given. Only a sample is shown.

SMILES | Apaf1 activ | Rh110 act interf | Apaf-1 act conf
CCOC(=O)C1CCN(C(=O)c2c(C)oc3c2C(=O)c2ccccc2C3=O)CC1 | 48 | / | /
COc1cc(-c2c(C#N)c(=O)[nH]c3c2c(C)nn3-c2ccccc2)ccc1O | 42 | / | /
COc1ccccc1N1C(=O)N(C(C)=O)C2C1Nc1ccccc1N2C (stereo unspecified) | 83 | / | /
COc1cc(OC)c2c(-c3ccccc3)cc(=O)oc2c1C(CCN1CCOCC1)c1ccc(N(C)C)cc1 (stereo unspecified) | 52 | / | /
COc1ccc(N2CCN(C(c3cc(OC)ccc3OC)c3nnnn3Cc3ccco3)CC2)cc1 (stereo unspecified) | -258* | 7 | 13
C=C[C@@H]1CN2CCC1C[C@@H]2[C@@H](O)c1ccnc2ccc(OC)cc12 (stereo partly specified) | 1 | / | /
C/C(=C\C(=S)Nc1ccccc1)Nc1ccc2ccccc2c1 | 41 | / | /
COc1ccc(NC(=O)CN2C(=O)S/C(=C/c3cccn3-c3ccc(C(=O)O)cc3)C2=O)cc1 | -240* | / | /
CCC(C)NC(=O)C1CCN(S(=O)(=O)c2cccc3cccnc23)CC1 (stereo unspecified) | -456* | -6 | 9
CC(=O)N(C)C1=C(N2CCOCC2)C(=O)c2ccccc2C1=O | 65 | / | /
Cc1nn(-c2ccccc2)c(N2CCCC2)c1/C=C1\N=C(c2ccc(OC(C)C)cc2)OC1=O | 52 | / | /
C#CCOCCOCCOCCNc1nc(N2CCN(C(=O)CCCCCCCCCCNC(=O)[C@@H](CCSC)n3cc(CCO)nn3)CC2)nc(N2CCN(C(=O)CCCCCCCCCCNC(=O)[C@H](CO)n3cc(CCCCCN)nn3)CC2)n1 | 71 | / | /
CC(C)=NOc1nc(N(C)C)nc(N(C)C)n1 | -76* | 3 | 1
CCOC(=O)c1cnc(SCC(=O)N2CCN(C(=O)c3ccco3)CC2)nc1N | -93* | 1 | 10
CCC(=O)N(CCc1ccccc1C)Cc1cc2cc3c(cc2[nH]c1=O)OCO3 | 41 | / | /
CC(=O)c1ccc(NC(=O)c2cnsn2)cc1 | -410* | 5 | 12
CC(C)(C)c1ccc(C(=O)NNc2cc(N3CCCCC3)nc(N3CCCCC3)n2)cc1 | 73 | / | /
CN(C)CCCN(C(=O)c1ccco1)c1nc2ccc(F)cc2s1 | -99* | 6 | 10
COc1ccc(N)c2c1OCCC2=O | 87 | / | /
Cc1ccc(-n2ccnc2SCC(=O)O)c(C)c1 | -478* | -3 | 13
Cc1ccc(-c2ccc(/C=N\NC(=O)C3C(=O)NCC3c3ccccc3)o2)cc1Cl (stereo unspecified) | 43 | / | /
C#CCOc1ccc(/C=C2/C(=O)N(c3cccc(C(=O)O)c3)N=C2C)cc1OC | 43 | / | /
CCCN(CC(=O)Nc1ccccc1C)C(=O)CCCOc1ccc(Br)cc1 | 53 | / | /
CC1(C)Cc2ccccc2C2=NNC(=O)C2=N1 | 62 | / | /
O=C1c2ccccc2C(=O)c2c1oc(C(F)(F)F)c2C(=O)c1ccccc1 | 79 | / | /
SMILES | Apaf1 activ | Rh110 act interf | Apaf-1 act conf
CC1CCN(C(=O)CSc2nnc(Cn3c(=O)sc4ccccc43)n2C)CC1 | 43 | / | /
C=CCn1c(SCC(=O)N(CC)C2CCS(=O)(=O)C2)nnc1-c1ccccc1 (stereo unspecified) | 61 | / | /
CN1CCN(c2ccc(-c3cccc(NC(=O)COc4ccccc4)c3)nn2)CC1 | 47 | / | /
O=C(Cn1cc(S(=O)(=O)Cc2ccccc2)c2ccccc21)N1CCOCC1 | -233* | 6 | 4
Nc1ccc(N)c(C(=O)O)c1 | 67 | / | /
O=C(C[C@H]1C[C@H](C(=O)N2CCOCC2)[C@@]2(CCC3CCCC3)c3[nH]c4ccc(Cl)cc4c3CCN2C1=O)NCCCn1ccnc1 | 58 | / | /
CC(=O)c1ccc(NC(=S)Nc2cccc3cnccc23)cc1 | 96 | / | /
CCN1CCN(c2ccc(NC(=O)CCc3c(C)nc4c(-c5ccccc5)c(C)nn4c3C)cc2)CC1 | 48 | / | /
CCN(CC)S(=O)(=O)c1ccc(/C=C/C(=O)OCC#N)cc1 | -82* | -7 | 5
NC1(C#Cc2ccc3oc(=O)c(-n4cc(-c5ccsc5)nn4)cc3c2)CCCCC1 | 48 | / | /
O=C(CSc1cn[nH]n1)Nc1nc2ccccc2s1 | -285* | -2 | 11
O=C(CCc1ccccc1)N[C@@H]1c2ccccc2CC[C@H]1OCc1ccccc1 | -41* | 2 | 6
